# In ChEMBL document CHEMBL4393719, “Tetrahydro-3-benzazepines with fluorinated side chains as NMDA and σ1 receptor antagonists: Synthesis, receptor affinity, selectivity and antiallodynic activity” (Eur J Med Chem, 2019):
# Active and inactive are the calls of the source.
# System: not listed separately
# Experiment: Displacement of [3H] ifenprodil from GluN2B/GluN1a (unknown origin) expressed in mouse L(tk-) cell membranes incubated for 120 mins by scintillation counting method
# Set-up: species or system Homo sapiens
# Settings: not given
# In short: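 Membranes from mouse L(tk-) cells co-transfected with dexamethasone-inducible GluN1a/GluN2B (1:5), induced 24 h with 4 μM dexamethasone plus 4 μM ketamine.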
row,SMILES,Ki [nM]
1,"Oc1ccc2c(c1)CCN(CCC(F)Cc1ccccc1)CC2 (single isomer, unassigned; (-))",65
2,FC(CCN1CCc2ccccc2CC1)Cc1ccccc1 (centres undefined),30
3,Oc1ccc2c(c1)CCN(CCC(F)Cc1ccccc1)CC2 (racemic) [listing 1 of 2 here],16

# Biological target: Sigma non-opioid intracellular receptor 1 (Cavia porcellus, UniProt Q60492);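 note: radioligand displacement of [3H]-(+)-pentazocine from guinea pig brain cortex membranes, 120 min incubation, bound radioactivity read by scintillation counting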
# Format: cell membranes
# Settings: not given
# Sequence of Sigma non-opioid intracellular receptor 1 (Q60492 whole entry): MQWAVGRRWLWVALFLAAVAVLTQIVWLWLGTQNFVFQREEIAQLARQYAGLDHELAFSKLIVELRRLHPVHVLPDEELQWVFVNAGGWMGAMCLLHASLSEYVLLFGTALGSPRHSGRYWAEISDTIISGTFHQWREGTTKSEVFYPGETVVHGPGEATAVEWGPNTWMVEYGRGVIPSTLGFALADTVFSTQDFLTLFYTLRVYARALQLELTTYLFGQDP
row,Ki [nM],SMILES
1,25,"Oc1ccc2c(c1)CCN(CCC(F)Cc1ccccc1)CC2 (single isomer, unassigned; (-))"
2,8,FC(CCN1CCc2ccccc2CC1)Cc1ccccc1 (centres undefined)
3,17,Oc1ccc2c(c1)CCN(CCC(F)Cc1ccccc1)CC2 (racemic) [listing 1 of 2 here]

# Biological target: T1, Sigma intracellular receptor 2 (Rattus norvegicus, UniProt Q5U3Y7)
# T1 sequence (Q5U3Y7 whole entry): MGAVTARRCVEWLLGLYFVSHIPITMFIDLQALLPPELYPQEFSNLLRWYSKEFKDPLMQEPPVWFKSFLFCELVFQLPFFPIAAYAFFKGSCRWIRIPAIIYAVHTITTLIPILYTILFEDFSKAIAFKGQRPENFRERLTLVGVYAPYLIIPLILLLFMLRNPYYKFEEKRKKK
# Experiment: Displacement of [3H]-di-o-tolylguanidine from sigma2 receptor in rat liver membranes incubated for 120 mins by scintillation counting method
# Format: cell membranes
# Settings: not given
row,Ki [nM],SMILES
1,63,"Oc1ccc2c(c1)CCN(CCC(F)Cc1ccccc1)CC2 (single isomer, unassigned; (-))"
2,48,FC(CCN1CCc2ccccc2CC1)Cc1ccccc1 (centres undefined)
3,39,Oc1ccc2c(c1)CCN(CCC(F)Cc1ccccc1)CC2 (racemic) [listing 1 of 2 here]

# Biological target: T2, Mu-type opioid receptor (Homo sapiens, UniProt P35372)
# Experiment: Displacement of [3H]DAMGO from human MOR expressed in CHO-K1 cells membranes after 60 mins by micro beta scintillation counting method
# Format: cell membranes
# Settings: not given
# In short: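 Human MOR in CHO-K1 membranes (20 µg) with 1 nM [3H]DAMGO in 50 mM Tris-HCl, 5 mM MgCl2, pH 7.4, 27 °C for 60 min. Test compound at five concentrations; 10 µM naloxone defines nonspecific binding. Filtered, washed thrice with ice-cold 10 mM Tris-HCl, counted by liquid scintillation.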
# T2 sequence (P35372 whole entry): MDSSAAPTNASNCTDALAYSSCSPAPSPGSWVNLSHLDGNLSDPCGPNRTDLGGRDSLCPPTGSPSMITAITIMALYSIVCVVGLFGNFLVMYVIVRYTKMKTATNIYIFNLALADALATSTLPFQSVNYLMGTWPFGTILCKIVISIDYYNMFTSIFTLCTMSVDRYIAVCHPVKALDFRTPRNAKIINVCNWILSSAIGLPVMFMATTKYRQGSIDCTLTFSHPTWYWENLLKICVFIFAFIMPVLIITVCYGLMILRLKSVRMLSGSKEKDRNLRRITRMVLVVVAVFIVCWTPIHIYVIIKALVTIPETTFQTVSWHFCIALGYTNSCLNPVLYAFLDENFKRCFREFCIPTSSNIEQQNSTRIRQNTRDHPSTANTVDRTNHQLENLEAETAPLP
row,Ki [nM],SMILES
1,406,FC(CCN1CCc2ccccc2CC1)Cc1ccccc1 (centres undefined)

# Biological target: Delta-type opioid receptor (Homo sapiens, UniProt P41143)
# Experiment: Inhibition of DOR (unknown origin)
# Settings: not given
row,Ki [nM],SMILES
1,> 1000,FC(CCN1CCc2ccccc2CC1)Cc1ccccc1 (centres undefined)

# Biological target: Kappa-type opioid receptor (Homo sapiens, UniProt P41145)
# Experiment: Inhibition of KOR (unknown origin)
# Settings: not given
row,Ki [nM],SMILES
1,> 1000,FC(CCN1CCc2ccccc2CC1)Cc1ccccc1 (centres undefined)

# Biological target: T2, Mu-type opioid receptor
# Experiment: Agonist activity at MOR (unknown origin) by cAMP assay
# Format: functional
# Settings: not given
row,EC50 [nM],SMILES
1,> 10000,FC(CCN1CCc2ccccc2CC1)Cc1ccccc1 (centres undefined)

# Biological target: Voltage-gated inwardly rectifying potassium channel KCNH2 (Homo sapiens, UniProt Q12809)
# Experiment: Inhibition of human ERG expressed in CHO cells at -80 mV holding potential by automated patch clamp electrophysiology assay
# Format: cell-based
# Settings: not given
# Sequence of Voltage-gated inwardly rectifying potassium channel KCNH2 (Q12809 whole entry): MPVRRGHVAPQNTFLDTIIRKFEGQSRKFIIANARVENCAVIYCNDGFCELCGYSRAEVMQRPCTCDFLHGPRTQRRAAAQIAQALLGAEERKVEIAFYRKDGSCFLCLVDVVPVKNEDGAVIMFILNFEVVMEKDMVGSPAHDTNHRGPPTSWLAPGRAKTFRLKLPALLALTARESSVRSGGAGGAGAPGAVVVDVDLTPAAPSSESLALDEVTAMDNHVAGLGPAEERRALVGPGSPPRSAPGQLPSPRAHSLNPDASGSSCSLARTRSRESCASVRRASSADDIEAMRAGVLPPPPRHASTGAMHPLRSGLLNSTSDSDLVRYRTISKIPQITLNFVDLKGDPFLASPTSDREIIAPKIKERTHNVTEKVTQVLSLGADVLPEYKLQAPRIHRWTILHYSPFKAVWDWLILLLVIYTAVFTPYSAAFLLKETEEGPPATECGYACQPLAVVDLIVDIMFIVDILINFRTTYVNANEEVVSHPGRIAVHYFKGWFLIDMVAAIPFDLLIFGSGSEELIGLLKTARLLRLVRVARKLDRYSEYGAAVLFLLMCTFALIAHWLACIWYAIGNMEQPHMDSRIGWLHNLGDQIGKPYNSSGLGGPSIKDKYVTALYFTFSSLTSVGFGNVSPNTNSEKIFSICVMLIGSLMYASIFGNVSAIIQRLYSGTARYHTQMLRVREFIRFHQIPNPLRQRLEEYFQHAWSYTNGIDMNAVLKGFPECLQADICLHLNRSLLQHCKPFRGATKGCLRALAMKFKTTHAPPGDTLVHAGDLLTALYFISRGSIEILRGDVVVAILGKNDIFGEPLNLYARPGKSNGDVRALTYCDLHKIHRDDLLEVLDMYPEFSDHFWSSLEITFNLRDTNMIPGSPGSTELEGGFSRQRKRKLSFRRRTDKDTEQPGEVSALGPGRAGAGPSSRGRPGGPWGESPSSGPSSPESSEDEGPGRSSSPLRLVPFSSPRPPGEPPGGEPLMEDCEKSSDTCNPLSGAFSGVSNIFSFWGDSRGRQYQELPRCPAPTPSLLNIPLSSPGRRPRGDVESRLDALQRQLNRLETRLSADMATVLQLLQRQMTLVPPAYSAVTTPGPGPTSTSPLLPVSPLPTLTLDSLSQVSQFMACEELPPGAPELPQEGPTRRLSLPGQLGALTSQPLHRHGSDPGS
row,SMILES,IC50 [nM]
1,FC(CCN1CCc2ccccc2CC1)Cc1ccccc1 (centres undefined),1180

# Biological target: Sodium-dependent serotonin transporter (Homo sapiens) (UniProt P31645)
# Experiment: Displacement of [3H]imipramine from human serotonin transporter at 1 uM after 30 mins by scintillation counting method relative to control
# Settings: not given
# In short: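 Human SERT-enriched membranes (3.5 μg) incubated 30 min at 27 °C with 3 nM [3H]imipramine in Tris-HCl/120 mM NaCl/5 mM KCl pH 7.4, 0.1% DMSO; 200 μM imipramine for nonspecific binding. Compound at 1 μM; displacement after filtration.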
# Sequence of Sodium-dependent serotonin transporter (Homo sapiens) (P31645 whole entry, looked up): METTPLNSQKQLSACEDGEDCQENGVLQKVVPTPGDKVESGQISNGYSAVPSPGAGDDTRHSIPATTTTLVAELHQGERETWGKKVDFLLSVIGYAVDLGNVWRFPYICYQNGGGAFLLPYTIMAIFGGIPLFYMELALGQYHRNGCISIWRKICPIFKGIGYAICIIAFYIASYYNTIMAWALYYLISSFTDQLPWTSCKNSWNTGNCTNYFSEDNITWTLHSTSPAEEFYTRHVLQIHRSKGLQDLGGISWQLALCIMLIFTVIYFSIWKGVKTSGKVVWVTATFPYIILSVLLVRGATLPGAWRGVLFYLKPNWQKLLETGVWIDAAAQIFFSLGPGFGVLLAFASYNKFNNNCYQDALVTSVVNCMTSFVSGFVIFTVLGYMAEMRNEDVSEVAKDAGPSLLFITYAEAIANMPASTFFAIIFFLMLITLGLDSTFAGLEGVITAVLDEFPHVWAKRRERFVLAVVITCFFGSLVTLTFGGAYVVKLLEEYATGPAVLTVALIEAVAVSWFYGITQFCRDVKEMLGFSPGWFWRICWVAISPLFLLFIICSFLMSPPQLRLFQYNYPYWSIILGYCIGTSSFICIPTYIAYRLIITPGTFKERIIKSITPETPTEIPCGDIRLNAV
row,inhibition [%],SMILES
1,< 50,FC(CCN1CCc2ccccc2CC1)Cc1ccccc1 (centres undefined)

# Biological target: Sodium-dependent noradrenaline transporter (Homo sapiens) (UniProt P23975)
# Experiment: Displacement of [3H]nisoxetine from recombinant human norepinephrine transporter at 1 uM after 60 mins by scintillation counting method relative to control
# Settings: not given
# In short: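 Human NET-enriched membranes (1 μg), 5 nM [3H]nisoxetine in 50 mM Tris-HCl, 120 mM NaCl, 5 mM KCl, pH 7.4, 1% DMSO final; 60 min at 4 °C; 10 μM desipramine for nonspecific binding. Single 1 μM compound; filtration, displacement of radioligand.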
row,inhibition [%],SMILES
1,< 50,FC(CCN1CCc2ccccc2CC1)Cc1ccccc1 (centres undefined)

# Biological target: 5-hydroxytryptamine receptor 1A (Homo sapiens) (UniProt P08908)
# Experiment: Displacement of [3H]8-OH-DPAT from human 5HT1A receptor at 1 uM incubated for 2 hrs scintillation counting method relative to control
# Settings: not given
# In short: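 Human 5-HT1A-enriched membranes (10 μg), 2 nM [3H]-8-OH-DPAT, 50 mM Tris-HCl/5 mM MgCl2 pH 7.4, 0.1% DMSO final, 2 h at 37 °C; 10 μM 5-HT for nonspecific binding. Compound at 1 μM; radioligand displacement read after GF/C filtration.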
# Sequence of 5-hydroxytryptamine receptor 1A (Homo sapiens) (P08908 whole entry): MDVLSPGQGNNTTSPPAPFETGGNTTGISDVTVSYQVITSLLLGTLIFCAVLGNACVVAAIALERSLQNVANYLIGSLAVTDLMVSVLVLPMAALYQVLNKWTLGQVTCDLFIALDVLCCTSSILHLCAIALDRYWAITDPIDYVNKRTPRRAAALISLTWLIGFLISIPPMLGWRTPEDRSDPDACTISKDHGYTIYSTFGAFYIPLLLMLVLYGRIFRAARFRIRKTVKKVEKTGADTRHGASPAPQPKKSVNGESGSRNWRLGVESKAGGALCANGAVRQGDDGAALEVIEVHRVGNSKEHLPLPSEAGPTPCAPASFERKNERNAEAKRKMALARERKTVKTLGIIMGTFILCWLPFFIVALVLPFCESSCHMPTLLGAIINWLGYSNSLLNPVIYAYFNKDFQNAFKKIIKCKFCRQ
row,inhibition [%],SMILES
1,72,FC(CCN1CCc2ccccc2CC1)Cc1ccccc1 (centres undefined)

# Biological target: 5-hydroxytryptamine receptor 2B (Homo sapiens) (UniProt P41595)
# Experiment: Displacement of [3H]-LSD from recombinant human 5HT2B receptor at 1 uM after 30 mins by scintillation counting method relative to control
# Settings: not given
# In short: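 Human 5-HT2B-enriched membranes (5 µg), 1 nM [3H]LSD in 50 mM Tris-HCl, 4 mM CaCl2, 1% ascorbic acid, pH 7.4, 0.1% DMSO; 30 min, 37 °C; 50 µM 5-HT for nonspecific binding. Single 1 µM compound concentration; displacement after filtration.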
# Sequence of 5-hydroxytryptamine receptor 2B (Homo sapiens) (P41595 whole entry): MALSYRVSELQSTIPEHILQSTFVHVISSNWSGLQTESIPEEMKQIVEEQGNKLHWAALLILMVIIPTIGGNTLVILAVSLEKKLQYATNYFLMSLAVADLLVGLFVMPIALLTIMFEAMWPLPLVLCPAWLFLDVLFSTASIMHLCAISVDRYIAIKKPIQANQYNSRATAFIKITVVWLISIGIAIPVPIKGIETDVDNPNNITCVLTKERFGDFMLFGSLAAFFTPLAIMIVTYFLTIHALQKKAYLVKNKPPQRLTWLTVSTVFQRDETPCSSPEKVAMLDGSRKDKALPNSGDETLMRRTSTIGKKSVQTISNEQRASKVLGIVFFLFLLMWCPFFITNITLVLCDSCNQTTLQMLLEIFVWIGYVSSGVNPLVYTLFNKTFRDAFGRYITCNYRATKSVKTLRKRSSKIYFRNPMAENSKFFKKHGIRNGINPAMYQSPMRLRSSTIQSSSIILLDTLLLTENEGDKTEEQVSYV
row,inhibition [%],SMILES
1,< 50,FC(CCN1CCc2ccccc2CC1)Cc1ccccc1 (centres undefined)

# Biological target: Alpha-1A adrenergic receptor (Homo sapiens) (UniProt P35348)
# Experiment: Displacement of [3H]prazosin from human adrenergic alpha1A receptor at 1 uM after 90 mins by scintillation counting method relative to control
# Settings: not given
# In short: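 α1A adrenoceptor-enriched human membranes (10 µg), 0.2 nM [3H]prazosin in 50 mM HEPES, 5 mM MgCl2, 1 mM CaCl2, 0.2% BSA, pH 7.4; 90 min at 25 °C; 1 µM prazosin for nonspecific binding. Compound tested at 1 µM; bound ligand collected by filtration.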
# Sequence of Alpha-1A adrenergic receptor (Homo sapiens) (P35348 whole entry): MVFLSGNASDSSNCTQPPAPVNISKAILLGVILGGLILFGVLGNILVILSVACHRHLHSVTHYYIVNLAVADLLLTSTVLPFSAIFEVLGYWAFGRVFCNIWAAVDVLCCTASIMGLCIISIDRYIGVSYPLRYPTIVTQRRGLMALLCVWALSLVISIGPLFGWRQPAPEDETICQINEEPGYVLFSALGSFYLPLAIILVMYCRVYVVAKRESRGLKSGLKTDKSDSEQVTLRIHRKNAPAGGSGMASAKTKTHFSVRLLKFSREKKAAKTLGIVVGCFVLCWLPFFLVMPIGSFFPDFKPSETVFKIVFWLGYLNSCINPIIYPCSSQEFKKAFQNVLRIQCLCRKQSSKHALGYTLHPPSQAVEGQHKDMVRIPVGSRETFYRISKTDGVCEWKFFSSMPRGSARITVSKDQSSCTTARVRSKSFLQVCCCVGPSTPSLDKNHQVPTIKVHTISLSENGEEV
row,inhibition [%],SMILES
1,< 50,FC(CCN1CCc2ccccc2CC1)Cc1ccccc1 (centres undefined)

# Biological target: Histamine H1 receptor (Homo sapiens) (UniProt P35367)
# Experiment: Displacement of [3H]pyrilamine from human recombinant histamine H1 receptor at 1 uM after 90 mins by scintillation counting method relative to control
# Settings: not given
# In short: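 Human H1 receptor-enriched membranes (25 μg) with 2.4 nM [3H]pyrilamine in Na+/K+ phosphate buffer pH 7.4, 0.1% DMSO, 90 min, 25 °C; 10 μM triprolidine for nonspecific binding. Single 1 μM test concentration; filtration-based readout of displacement.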
# Sequence of Histamine H1 receptor (Homo sapiens) (P35367 whole entry): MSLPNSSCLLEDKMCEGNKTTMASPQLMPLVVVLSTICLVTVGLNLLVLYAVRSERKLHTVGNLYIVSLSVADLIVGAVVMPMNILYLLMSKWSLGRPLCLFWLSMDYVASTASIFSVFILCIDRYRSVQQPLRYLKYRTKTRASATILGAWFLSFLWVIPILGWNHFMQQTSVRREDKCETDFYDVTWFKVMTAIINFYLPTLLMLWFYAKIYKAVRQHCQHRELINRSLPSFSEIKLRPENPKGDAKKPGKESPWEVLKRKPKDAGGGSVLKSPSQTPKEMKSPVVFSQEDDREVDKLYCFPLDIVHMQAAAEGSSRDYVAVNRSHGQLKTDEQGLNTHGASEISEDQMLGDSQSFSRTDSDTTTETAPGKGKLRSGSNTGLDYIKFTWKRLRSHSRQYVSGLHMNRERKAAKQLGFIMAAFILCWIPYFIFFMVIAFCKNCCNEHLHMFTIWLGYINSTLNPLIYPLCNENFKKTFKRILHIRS
row,inhibition [%],SMILES
1,< 50,FC(CCN1CCc2ccccc2CC1)Cc1ccccc1 (centres undefined)

# System: not listed separately
# Experiment: Drug metabolism in human liver microsomes at 1 uM incubated for 1 hr in presence of NADPH by UPLC-MS analysis
# Format: ADME, Microsome
# Settings: read-out: Drug metabolism
# In short: (§1)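 Liver microsomes, compound 1 µM, 37 °C for 1 h in 50 mM Na/K phosphate pH 7.4, 3 mM MgCl2, NADPH-regenerating system, CYP 0.3 nmol/mL. Aliquots at 0, 10, 20, 40, 60 min quenched with cold acetonitrile, supernatants by UPLC-MS/MS; % parent remaining at end reported. Terfenadine as positive control.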
row,"metabolised at 1 h, 1 µM [%]",SMILES
1,100,FC(CCN1CCc2ccccc2CC1)Cc1ccccc1 (centres undefined)

# System: not listed separately
# Experiment: Drug metabolism in mouse liver microsomes at 1 uM incubated for 1 hr in presence of NADPH by UPLC-MS analysis
# Format: ADME, Microsome
# Settings: read-out: Drug metabolism
# In short: as §1
row,"metabolised at 1 h, 1 µM [%]",SMILES
1,100,FC(CCN1CCc2ccccc2CC1)Cc1ccccc1 (centres undefined)

# System: not listed separately
# Experiment: Drug metabolism in rat liver microsomes at 1 uM incubated for 1 hr in presence of NADPH by UPLC-MS analysis
# Format: ADME, Microsome
# Settings: read-out: Drug metabolism
# In short: as §1
row,"metabolised at 1 h, 1 µM [%]",SMILES
1,100,FC(CCN1CCc2ccccc2CC1)Cc1ccccc1 (centres undefined)

# Biological target: CYP2D6 (Homo sapiens, UniProt P10635)
# Experiment: Inhibition of recombinant human CYP2D6 at 1 uM by fluorescence probe substrate-based flurometric analysis
# Format: ADME
# Settings: not given
row,inhibition at 1 µM [%],SMILES
1,85,FC(CCN1CCc2ccccc2CC1)Cc1ccccc1 (centres undefined)

# System: Mus musculus
# Experiment: Antiallodynic activity in CD-1 mouse model of capsaicin-induced mechanical allodynia assessed as increase in paw withdrawal threshold at 32 mg/kg, sc administered 30 mins before capsaicin addition and measured after 15 mins by von-Frey test
# Format: functional, organism-based
# Settings: not given
# In short: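 Female CD-1 mice given compound or HPMC vehicle sc 30 min before intraplantar capsaicin (1 µg in 20 µL, 1% DMSO). 15 min later, electronic von Frey punctate stimulus (0.5 g) at least 5 mm from injection site; paw withdrawal latency, three trials 30 s apart, 50 s cutoff. % antiallodynic effect = [(LTD−LTS)/(CT−LTS)]×100; 6-8 mice per group, ANOVA with Bonferroni.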
row,SMILES,Activity
1,CN1CCN(CCc2ccc(Cl)c(Cl)c2)CC1,Active

# System: HepG2
# Experiment: Cytotoxicity against human HepG2 assessed as reduction in cell viability at 1 to 100 uM after 20 hrs by MTT assay
# Format: cell-based
# Settings: hepg2, 20 h
# In short: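 HepG2 cells, 3 x 10^4/well, grown 24 h in MEM/10% FBS, then exposed 20 h in serum-free medium to compound at 1, 10, 100 µM (from DMSO solutions). MTT 0.5 mg/mL for 4 h, formazan dissolved in DMSO, OD 550 nm. IC50 taken as lowest concentration giving ≥50% cytotoxicity versus untreated cells; duplicates in two assays (n = 4).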
row,SMILES,Activity
1,FC(CCN1CCc2ccccc2CC1)Cc1ccccc1 (centres undefined),Toxic

# System: HepG2
# Experiment: Cytotoxicity against human HepG2 assessed as reduction in cell viability at 1 to 100 uM after 20 hrs by neutral red uptake assay
# Format: cell-based
# Settings: hepg2, 20 h
# In short: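 HepG2 seeded 3 x 10^4/well, 24 h, then 20 h serum-free exposure at 1, 10 or 100 µM. Neutral red 50 µg/mL for 3 h, washed, dye extracted with 50% ethanol/1% acetic acid, OD 550 nm. IC50 assigned as lowest concentration reaching ≥50% cytotoxicity against untreated cells; n = 4 (duplicate, two assays).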
row,SMILES,Activity
1,FC(CCN1CCc2ccccc2CC1)Cc1ccccc1 (centres undefined),Toxic

# Biological target: Sodium-dependent dopamine transporter (Homo sapiens) (UniProt Q01959)
# Experiment: Displacement of [3H]GBR12935 from human DAT at 1 uM after 120 mins by scintillation counting method relative to control
# Settings: not given
# In short: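 DAT-enriched human membranes (5 µg), 2 nM [3H]GBR12935 in 50 mM Tris-HCl/100 mM NaCl pH 7.4, 0.1% DMSO, 120 min at 4 °C; 10 µM GBR12909 for nonspecific binding. Compound at 1 µM; displacement measured after filtration.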
# Sequence of Sodium-dependent dopamine transporter (Homo sapiens) (Q01959 whole entry): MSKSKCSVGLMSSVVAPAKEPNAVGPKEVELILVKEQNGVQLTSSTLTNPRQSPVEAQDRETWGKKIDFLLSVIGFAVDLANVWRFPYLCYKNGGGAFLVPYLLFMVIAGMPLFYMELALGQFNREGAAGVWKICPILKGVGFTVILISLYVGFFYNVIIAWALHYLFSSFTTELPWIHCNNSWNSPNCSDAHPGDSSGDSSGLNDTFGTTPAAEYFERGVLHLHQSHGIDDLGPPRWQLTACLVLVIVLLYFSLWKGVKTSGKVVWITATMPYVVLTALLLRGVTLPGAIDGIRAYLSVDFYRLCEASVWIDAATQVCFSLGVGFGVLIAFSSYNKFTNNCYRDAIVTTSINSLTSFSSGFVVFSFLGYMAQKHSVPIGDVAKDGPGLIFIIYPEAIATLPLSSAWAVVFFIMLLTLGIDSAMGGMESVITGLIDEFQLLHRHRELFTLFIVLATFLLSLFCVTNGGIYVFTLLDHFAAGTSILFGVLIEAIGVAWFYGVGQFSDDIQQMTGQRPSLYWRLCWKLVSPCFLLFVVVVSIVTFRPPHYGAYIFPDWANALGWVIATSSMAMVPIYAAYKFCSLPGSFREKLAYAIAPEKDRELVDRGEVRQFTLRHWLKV
row,inhibition [%],SMILES
1,< 50,FC(CCN1CCc2ccccc2CC1)Cc1ccccc1 (centres undefined)

# System: not listed separately
# Experiment: Selectivity ratio of Ki for sigma1 receptor in guinea pig brain cortex membranes to ratio of Ki for GluN2B/GluN1a (unknown origin) expressed in mouse L(tk-) cell membranes
# Format: cell-based
# Settings: not given
row,SMILES,Ratio Ki
1,Oc1ccc2c(c1)CCN(CCCCc1ccccc1)CC2O (centres undefined),2 to 3

# System: not listed separately
# Experiment: Stability of compound in aqueous HCl solution at pH 2 after 24 hrs by HPLC analysis
# Format: physicochemical
# Settings: buffer, pH 2, 24 h
# In short: (§2)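 Compound (25 μL of 10 mM DMSO stock) added to 1 mL aqueous buffered solution, pH 2 or pH 7.4, stirred 24 h at room temperature, analyzed by HPLC-MS; deemed stable if peak area remained 95–105%.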
row,Stability,SMILES
1,Stable,FC(CCN1CCc2ccccc2CC1)Cc1ccccc1 (centres undefined)

# System: not listed separately
# Experiment: Stability of compound in phosphate buffer at pH 7.4 after 24 hrs by HPLC analysis
# Format: physicochemical
# Settings: pH 7.4, 24 h
# In short: as §2
row,Stability,SMILES
1,Stable,FC(CCN1CCc2ccccc2CC1)Cc1ccccc1 (centres undefined)

# Organism: Sus scrofa
# Settings: at 1 µM
row,inhibition [%],SMILES
1,15,Oc1ccc2c(c1)CCN(CCC(F)Cc1ccccc1)CC2 (racemic) [listing 2 of 2 here]
2,35,Oc1ccc2c(c1)CCN(CCCCc1ccccc1)CC2O (centres undefined)
3,0,FC(CCN1CCc2ccccc2CC1)Cc1ccccc1 (centres undefined)
